According to ChEMBL document CHEMBL1275487, “Reduced biocide susceptibility in Candida albicans biofilms” (Antimicrob Agents Chemother, 2008):

Tests used:
Candida albicans [1] = experiment: Antifungal activity against Candida albicans DAY 185 assessed as decrease mature biofilm burden after 24 hrs by XTT reduction assay; type: functional, organism-based
Outline: (§1)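 Biofilms formed in 96-well polystyrene plates in RPMI-MOPS, inoculum 10^6 to 10^7 cells/well, 24 h at 30°C, then washed twice with PBS. Biocides were added with fresh medium to the 24 h mature biofilms (H2O2 1 to 1,000 mM; EtOH 0.05 to 50%; SDS 0.0004 to 0.4%). After a further 24 h at 30°C, metabolic activity was read by XTT reduction. EC50 and EC80 are the concentrations giving 50% and 80% reduction in OD versus no-drug controls. Triplicate, two occasions.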

Candida albicans [2] = experiment: Antifungal activity against Candida albicans DAY 185 grown as planktonic cells using 10^6 to 10^7 cells by CLSI method; type: functional, organism-based
Outline: (§2)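 Planktonic susceptibility was tested by the CLSI method with the inoculum raised to the mature-biofilm cell density (10^6 to 10^7 cells/well) in RPMI-MOPS. EC50 and EC80 values were derived. Triplicate, two occasions.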

Candida parapsilosis [3] = experiment: Antifungal activity against Candida parapsilosis 5986 grown as planktonic cells using 10^6 to 10^7 cells by CLSI method; type: functional, organism-based; outline: as §2
Candida albicans [4] = experiment: Antifungal activity against Candida albicans DAY 185 assessed as inhibition of biofilm formation after 24 hrs by XTT reduction assay; type: functional, organism-based
Outline: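 Biocides were added to the wells at the time of inoculation in 96-well polystyrene plates (RPMI-MOPS, 10^6 to 10^7 cells/well) and incubated 24 h at 30°C (H2O2 1 to 1,000 mM; EtOH 0.05 to 50%; SDS 0.0004 to 0.4%). XTT reduction was then read. EC50 and EC80 are the concentrations giving 50% and 80% OD reduction versus no-drug controls. Triplicate, two occasions.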

Candida parapsilosis [5] = experiment: Antifungal activity against Candida parapsilosis 5986 assessed as decrease mature biofilm burden after 24 hrs by XTT reduction assay; type: functional, organism-based; outline: as §1
Nakaseomyces glabratus [6] = experiment: Antifungal activity against Candida glabrata 5740 grown as planktonic cells using 10^6 to 10^7 cells by CLSI method; type: functional, organism-based; outline: as §2
Candida albicans [7] = experiment: FICI in Candida albicans DAY 185 after 24 hrs in presence of fluconazole; type: functional
Outline: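 Checkerboard format on 24 h mature biofilms, with each biocide combined with fluconazole (0.0625 to 1,000 μg/ml). Incubation was 24 h with the combination, followed by an XTT reduction readout against no-drug controls. Fractional inhibitory concentration indices were calculated to gauge how each biocide affects fluconazole activity.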

Candida albicans [8] = experiment: Antifungal activity against Candida albicans K1 grown as planktonic cells using 10^6 to 10^7 cells by CLSI method; type: functional, organism-based; outline: as §2
Candida parapsilosis [9] = experiment: Antifungal activity against Candida parapsilosis 5986 grown as planktonic cells by CLSI method; type: functional
Outline: (§3)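 Planktonic biocide MICs were determined by CLSI broth microdilution using CLSI endpoints, with the standard CLSI inoculum (0.5 × 10^3 to 2.5 × 10^3 CFU/ml) in RPMI-MOPS. Triplicate, two occasions.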

Nakaseomyces glabratus [10] = experiment: Antifungal activity against Candida glabrata 5740 grown as planktonic cells by CLSI method; type: functional; outline: as §3
Candida albicans [11] = experiment: Antifungal activity against Candida albicans K1 grown as planktonic cells by CLSI method; type: functional; outline: as §3
Candida albicans [12] = experiment: Antifungal activity against Candida albicans K1 assessed as decrease mature biofilm burden after 24 hrs by XTT reduction assay; type: functional, organism-based; outline: as §1
Candida albicans [13] = experiment: Antifungal activity against Candida albicans DAY 185 grown as planktonic cells by CLSI method; type: functional; outline: as §3
Nakaseomyces glabratus [14] = experiment: Antifungal activity against Candida glabrata 5740 assessed as decrease mature biofilm burden after 24 hrs by XTT reduction assay; type: functional, organism-based; outline: as §1

SMILES	EC50 (Candida albicans [1])	EC80 (Candida albicans [1])	EC50 (Candida albicans [2])	EC80 (Candida albicans [2])	EC50 (Candida parapsilosis [3])	EC80 (Candida parapsilosis [3])	EC50 (Candida albicans [4])	EC80 (Candida albicans [4])	EC50 (Candida parapsilosis [5])	EC80 (Candida parapsilosis [5])	EC50 (Nakaseomyces glabratus [6])	EC80 (Nakaseomyces glabratus [6])	fractional inhibitory concentration index (FICI) (Candida albicans [7])	EC50 (Candida albicans [8])	EC80 (Candida albicans [8])	MIC (Candida parapsilosis [9])	MIC (Nakaseomyces glabratus [10])	MIC (Candida albicans [11])	EC50 (Candida albicans [12])	EC80 (Candida albicans [12])	also measured
CCO [ALCOHOL]	35%	40%	6%	13%	6%	6%	35%	35%	25%	25%	13%	13%	<0.5	6%	13%	1.5%	3%	1.5%	25%	25%	MIC (Candida albicans [13]): 3%; EC50 (Nakaseomyces glabratus [14]): 25%; EC80 (Nakaseomyces glabratus [14]): 25%
CCCCCCCCCCCCOS(=O)(=O)[O-].[Na+] [SODIUM LAURYL SULFATE]	0.15%	0.15%	0.05%	0.05%	0.03%	0.05%	0.05%	0.1%	0.05%	0.1%	0.03%	0.03%	1	0.03%	0.05%	0.01%	0.01%	0.01%	0.05%	0.1%	MIC (Candida albicans [13]): 0.01%; EC50 (Nakaseomyces glabratus [14]): 0.05%; EC80 (Nakaseomyces glabratus [14]): 0.05%
